Results taken from ChEMBL document CHEMBL3102720, “Structure-activity relationship study of permethyl ningalin B analogues as P-glycoprotein chemosensitizers” (J Med Chem, 2013).
pIC50: −log10 of the molar value. Calls of active or inactive are those of the source. The calls are words filed in the database; no cut-off is given here.

Assays:
[1] = molecular target: T1, ATP-dependent translocase ABCB1 (Homo sapiens, UniProt P08183); experiment: Modulation of p-gp (unknown origin) transfected in human MDA435/LCC6MDR cells assessed as potentiation of paclitaxel-induced cytotoxicity at 1 uM after 5 days by MTS assay relative to untreated control; format: cell-based; details: 120 h
T1 sequence (P08183 whole entry): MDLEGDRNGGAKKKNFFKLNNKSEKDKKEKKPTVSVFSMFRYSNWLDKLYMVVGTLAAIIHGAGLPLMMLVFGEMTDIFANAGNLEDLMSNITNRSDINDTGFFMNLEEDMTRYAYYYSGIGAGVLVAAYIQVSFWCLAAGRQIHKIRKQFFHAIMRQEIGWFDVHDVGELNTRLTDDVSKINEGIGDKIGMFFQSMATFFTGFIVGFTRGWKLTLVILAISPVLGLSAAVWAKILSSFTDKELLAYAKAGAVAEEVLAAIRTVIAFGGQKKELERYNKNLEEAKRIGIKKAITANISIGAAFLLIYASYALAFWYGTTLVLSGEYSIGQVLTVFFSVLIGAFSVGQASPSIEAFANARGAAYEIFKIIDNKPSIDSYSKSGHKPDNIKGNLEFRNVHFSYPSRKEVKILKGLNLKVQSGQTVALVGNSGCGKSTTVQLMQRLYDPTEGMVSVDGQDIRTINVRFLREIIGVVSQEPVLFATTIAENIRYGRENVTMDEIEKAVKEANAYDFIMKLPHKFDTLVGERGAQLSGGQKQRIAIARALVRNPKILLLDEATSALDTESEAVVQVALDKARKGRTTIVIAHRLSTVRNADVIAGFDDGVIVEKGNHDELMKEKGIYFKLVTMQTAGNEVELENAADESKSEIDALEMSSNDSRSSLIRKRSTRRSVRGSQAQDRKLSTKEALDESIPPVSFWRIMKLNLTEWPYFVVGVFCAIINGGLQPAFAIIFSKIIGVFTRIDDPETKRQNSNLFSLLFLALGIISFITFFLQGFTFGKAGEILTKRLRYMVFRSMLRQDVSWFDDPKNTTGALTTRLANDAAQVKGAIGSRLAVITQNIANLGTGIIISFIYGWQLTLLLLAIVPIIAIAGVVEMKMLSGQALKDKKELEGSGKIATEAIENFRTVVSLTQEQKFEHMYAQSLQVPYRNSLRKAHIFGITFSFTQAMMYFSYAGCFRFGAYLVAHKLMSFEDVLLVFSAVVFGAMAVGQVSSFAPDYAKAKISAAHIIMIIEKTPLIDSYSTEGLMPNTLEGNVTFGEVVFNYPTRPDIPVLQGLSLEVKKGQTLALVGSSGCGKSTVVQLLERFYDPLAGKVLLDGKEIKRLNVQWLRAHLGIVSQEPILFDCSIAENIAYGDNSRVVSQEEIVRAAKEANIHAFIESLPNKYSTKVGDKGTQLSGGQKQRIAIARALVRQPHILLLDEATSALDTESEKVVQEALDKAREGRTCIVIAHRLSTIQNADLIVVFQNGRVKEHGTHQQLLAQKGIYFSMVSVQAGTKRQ
Procedure, shortened: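 6000 LCC6MDR or LCC6 cells per well co-incubated with paclitaxel with or without 1 μM modulator for 5 days at 37 °C. […] RF = IC50 without modulator divided by IC50 with modulator. N = 2–3 experiments; mean ± SEM.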

[2] = Cytotoxicity against human MDA435/LCC6MDR cells assessed as growth inhibition after 3 days by MTS assay; format: functional, cell-based; details: 72 h
Procedure, shortened: (§1)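 10 000 cells per well exposed to a concentration series of analogue for 3 days at 37 °C. Growth read by MTS proliferation assay and IC50 determined. Cells were cultured in DMEM with 10% heat-inactivated FBS and penicillin/streptomycin at 37 °C under 5% CO2.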

P-gp (unknown origin) = experiment: Therapeutic index, ratio of IC50 for mouse L929 cells to EC50 for modulation of p-gp (unknown origin) transfected in human MDA435/LCC6MDR cells assessed as reversal of paclitaxel resistance; format: cell-based; details: read-out: Ratio IC50/EC50
Procedure, shortened: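 Therapeutic index = L929 cytotoxicity IC50 (10 000 cells, 3-day MTS) divided by EC50 for reversing paclitaxel resistance in LCC6MDR (5-day MTS co-incubation with modulator series). N = 2–5 experiments.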

[3] = molecular target: Multidrug resistance-associated protein 1 (Homo sapiens, UniProt P33527); experiment: Modulation of MRP1 (unknown origin) transfected in human 2008/MRP1 cells assessed as potentiation of doxorubicin-induced cytotoxicity at 1 uM after 5 days by MTS assay relative to untreated control; format: cell-based; details: 2008/mrp1, 120 h
Sequence of Multidrug resistance-associated protein 1 (P33527 whole entry): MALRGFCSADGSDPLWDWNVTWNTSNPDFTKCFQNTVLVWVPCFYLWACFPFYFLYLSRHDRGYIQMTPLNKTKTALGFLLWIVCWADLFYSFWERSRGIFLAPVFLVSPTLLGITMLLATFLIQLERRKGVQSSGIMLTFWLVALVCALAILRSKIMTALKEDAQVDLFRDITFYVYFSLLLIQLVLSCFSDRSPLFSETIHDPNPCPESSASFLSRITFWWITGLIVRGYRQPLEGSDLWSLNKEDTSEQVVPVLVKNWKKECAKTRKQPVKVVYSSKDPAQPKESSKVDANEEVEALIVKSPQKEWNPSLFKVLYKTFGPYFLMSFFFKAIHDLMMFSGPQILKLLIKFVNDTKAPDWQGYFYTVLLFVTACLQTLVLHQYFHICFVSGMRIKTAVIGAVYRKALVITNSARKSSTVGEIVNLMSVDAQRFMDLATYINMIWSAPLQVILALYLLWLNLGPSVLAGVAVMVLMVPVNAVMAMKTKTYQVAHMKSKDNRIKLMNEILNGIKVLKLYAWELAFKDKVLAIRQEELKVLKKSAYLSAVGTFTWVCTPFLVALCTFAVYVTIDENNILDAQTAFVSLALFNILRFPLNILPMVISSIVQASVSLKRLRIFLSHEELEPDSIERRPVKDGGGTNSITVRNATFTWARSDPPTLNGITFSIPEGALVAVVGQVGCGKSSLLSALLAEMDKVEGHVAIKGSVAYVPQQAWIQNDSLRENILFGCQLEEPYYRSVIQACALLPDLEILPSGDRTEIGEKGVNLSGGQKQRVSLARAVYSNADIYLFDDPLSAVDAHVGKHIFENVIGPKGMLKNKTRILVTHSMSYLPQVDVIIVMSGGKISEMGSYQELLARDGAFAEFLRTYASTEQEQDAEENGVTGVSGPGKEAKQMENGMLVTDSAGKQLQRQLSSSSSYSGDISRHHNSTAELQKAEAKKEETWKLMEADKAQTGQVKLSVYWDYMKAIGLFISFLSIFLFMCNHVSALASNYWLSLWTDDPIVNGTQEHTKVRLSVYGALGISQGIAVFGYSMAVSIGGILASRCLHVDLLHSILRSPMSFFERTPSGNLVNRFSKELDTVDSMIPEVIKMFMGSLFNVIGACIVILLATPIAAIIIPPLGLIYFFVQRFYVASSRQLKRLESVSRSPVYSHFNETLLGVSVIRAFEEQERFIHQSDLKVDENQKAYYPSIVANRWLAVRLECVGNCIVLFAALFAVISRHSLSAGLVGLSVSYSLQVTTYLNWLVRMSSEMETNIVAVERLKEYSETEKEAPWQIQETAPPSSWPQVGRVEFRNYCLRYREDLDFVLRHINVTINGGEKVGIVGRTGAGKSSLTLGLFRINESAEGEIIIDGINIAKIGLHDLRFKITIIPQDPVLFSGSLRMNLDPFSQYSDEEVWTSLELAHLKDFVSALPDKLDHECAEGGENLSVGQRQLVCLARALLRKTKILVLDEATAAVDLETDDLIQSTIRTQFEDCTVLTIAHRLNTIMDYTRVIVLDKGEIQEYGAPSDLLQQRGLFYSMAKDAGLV

MDA-435/LCC6 = experiment: Induction of doxorubicin accumulation in human MDA435/LCC6 cells at 1 uM after 150 mins by spectrofluorometric analysis; format: functional, cell-based
Procedure, shortened: (§2)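 1 × 10^6 LCC6 or LCC6MDR cells incubated with 20 μM doxorubicin plus 1 μM analogue at 37 °C for 150 min; 0.1% DMSO served as negative control. Cells were washed with cold PBS and lysed in 0.75 M HCl/0.2% Triton X-100 in 2-propanol. Supernatant DOX fluorescence was read at ex 460/em 610 nm. N = 3–5 experiments; Student's t test.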

Homo sapiens [4] = species on record: Homo sapiens; experiment: Ratio of verapamil EC50 to compound EC50 for modulation of p-gp (unknown origin) transfected in human MDA435/LCC6MDR cells assessed as reversal of paclitaxel resistance; format: cell-based
[5] = molecular target: T2, Broad substrate specificity ATP-binding cassette transporter ABCG2 (Homo sapiens, UniProt Q9UNQ0); experiment: Modulation of BCRP (unknown origin) transfected in human HEK293/R2 cells assessed as potentiation of topotecan-induced cytotoxicity at 1 uM after 5 days by MTS assay relative to untreated control; format: cell-based; details: hek293/r2, 120 h
T2 sequence (Q9UNQ0 whole entry): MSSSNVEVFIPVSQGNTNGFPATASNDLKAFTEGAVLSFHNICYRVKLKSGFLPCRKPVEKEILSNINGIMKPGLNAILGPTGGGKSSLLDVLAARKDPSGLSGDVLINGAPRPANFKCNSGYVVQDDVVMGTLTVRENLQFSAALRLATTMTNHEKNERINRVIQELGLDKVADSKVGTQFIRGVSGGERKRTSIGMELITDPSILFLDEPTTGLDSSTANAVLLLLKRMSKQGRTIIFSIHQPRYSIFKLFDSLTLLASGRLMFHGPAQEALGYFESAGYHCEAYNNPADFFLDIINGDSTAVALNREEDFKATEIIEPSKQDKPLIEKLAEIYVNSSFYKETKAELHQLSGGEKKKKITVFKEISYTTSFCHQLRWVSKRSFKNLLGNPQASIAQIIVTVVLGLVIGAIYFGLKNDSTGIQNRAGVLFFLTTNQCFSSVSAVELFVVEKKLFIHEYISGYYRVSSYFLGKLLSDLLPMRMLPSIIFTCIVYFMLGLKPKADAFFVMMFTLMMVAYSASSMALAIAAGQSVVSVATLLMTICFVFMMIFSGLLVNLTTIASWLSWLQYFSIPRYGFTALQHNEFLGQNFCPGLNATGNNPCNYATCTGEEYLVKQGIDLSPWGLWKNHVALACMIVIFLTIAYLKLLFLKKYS
Procedure, shortened: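 4500 HEK293/R2 or HEK293/pcDNA3.1 cells per well co-incubated with topotecan with or without 1 μM modulator for 5 days at 37 °C. Readout was MTS/PMS absorbance at 490 nm after 2 h. RF = IC50 without modulator divided by IC50 with modulator. N = 2–4 experiments.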

L929 = experiment: Cytotoxicity against mouse L929 cells assessed as growth inhibition after 3 days by MTS assay; format: cell-based; details: L929, 72 h; procedure, shortened: as §1
[6] = Cytotoxicity against human MDA435/LCC6 cells assessed as growth inhibition after 3 days by MTS assay; format: functional, cell-based; details: MDA-435/LCC6, 72 h; procedure, shortened: as §1
[7] = molecular target: T1, ATP-dependent translocase ABCB1; experiment: Modulation of p-gp (unknown origin) transfected in human MDA435/LCC6MDR cells assessed as induction of doxorubicin accumulation at 1 uM after 150 mins by spectrofluorometric analysis relative to control; format: cell-based; details: 2.5 h; procedure, shortened: as §2
[8] = molecular target: T1, ATP-dependent translocase ABCB1; experiment: Inhibition of p-gp (unknown origin) transfected in human MDA435/LCC6MDR cells assessed as reversal of doxorubicin drug resistance relative to control; format: cell-based
[9] = molecular target: T1, ATP-dependent translocase ABCB1; experiment: Modulation of p-gp (unknown origin) transfected in human MDA435/LCC6MDR cells assessed as increase in intracellular drug accumulation at 20 to 200 uM after 150 mins by reverse phase-HPLC analysis; format: cell-based; details: 2.5 h
Procedure, shortened: (§3)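 3 × 10^6 LCC6 or LCC6MDR cells incubated with 20 or 200 μM analogue at 37 °C for 150 min. Cells were then pelleted, washed with cold PBS pH 7.4, lysed in 100% methanol by vortexing for 5 min and spun. The supernatant was analysed by reversed-phase C18 HPLC with UV-vis detection. N = 2 independent experiments.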

[10] = Drug uptake in human MDA435/LCC6 cells at 20 to 200 uM after 150 mins by reverse phase-HPLC analysis; format: ADME, cell-based; details: mda-435/lcc6, 2.5 h; procedure, shortened: as §3
Homo sapiens [11] = species on record: Homo sapiens; experiment: Ratio of compound activity to verapamil activity for modulation of p-gp (unknown origin) transfected in human MDA435/LCC6MDR cells assessed as potentiation of paclitaxel-induced cytotoxicity; format: cell-based

SMILES | fold change (FC) [1] | other results
C=CCOc1cc(CN2C(=O)C(c3ccc(OC)c(OC)c3)=C(c3ccc(OC)c(OC)c3)C2=O)cc(OCC=C)c1OCC=C | 3.8 | –
C=CCOc1cc(CN2C(=O)C(c3ccc(OC)c(OC)c3)=C(c3cc(OC)c(OC)c(OC)c3)C2=O)cc(OCC=C)c1OCC=C | 6.8 | –
COc1ccc(C2=C(c3cc(OC)c(OC)c(OC)c3)C(=O)N(CC(=O)c3ccc(OCc4ccccc4)c(OC)c3)C2=O)cc1OC | 42.7 | pIC50 [2]: < 4.00; selectivity ratio (P-gp (unknown origin)): > 909; fold change (FC) [3]: 1.2; Activity (MDA-435/LCC6): inactive; Ratio EC50 (Homo sapiens [4]): 4.1; fold change (FC) [5]: 8.2; pIC50 (L929): < 4.00; pIC50 [6]: < 4.00; fold change (FC) [7]: 2.3; fold change (FC) [8]: 5.6
COc1ccc(C2=C(c3cc(OC)c(OC)c(OC)c3)C(=O)N(CC(=O)c3cc(OC)c(OC)c(OC)c3)C2=O)cc1OC | 3.8 | –
COc1ccc(C2=C(c3cc(OC)c(OC)c(OC)c3)C(=O)N(CC(=O)c3ccc(OCc4ccccc4)cc3)C2=O)cc1OC | 16.8 | –
CCOC(=O)CN1C(=O)C(c2ccc(OC)c(OC)c2)=C(c2ccc(OC)c(OC)c2)C1=O | 7 | –
COc1ccc(CCN(C)CCCC(C#N)(c2ccc(OC)c(OC)c2)C(C)C)cc1OC (stereo not given) | – | Activity (MDA-435/LCC6): inactive
COc1ccc(C(=O)CN2C(=O)C(c3cc(OC)c(OC)c(OC)c3)=C(c3cc(OC)c(OC)c(OC)c3)C2=O)cc1OC | 3.3 | –
COc1ccc(C2=C(c3cc(OC)c(OC)c(OC)c3)C(=O)N(Cc3cc(OC)c(OC)c(OC)c3)C2=O)cc1OC | 7.4 | –
COc1ccc(C(=O)CN2C(=O)C(c3ccc(OC)c(OC)c3)=C(c3cc(OC)c(OC)c(OC)c3)C2=O)cc1 | 7.2 | –
COc1ccc(C2=C(c3ccc(OC)c(OC)c3)C(=O)N(CCn3cnc4c(N)ncnc43)C2=O)cc1OC | 1.7 | –
COc1ccc(CCN2C(=O)C(c3ccc(OC)c(OC)c3)=C(c3cc(OC)c(OC)c(OC)c3)C2=O)cc1 | 12.7 | –
COc1ccc(C2=C(c3ccc(OC)c(OC)c3)C(=O)N(CCn3cnc4c(=O)n(C)c(=O)n(C)c43)C2=O)cc1OC | 1.2 | –
COc1ccc(CCN2C(=O)C(c3ccc(OC)c(OC)c3)=C(c3cc(OC)c(OC)c(OC)c3)C2=O)cc1OC | 4.6 | –
CCOc1cc(CN2C(=O)C(c3ccc(OC)c(OC)c3)=C(c3ccc(OC)c(OC)c3)C2=O)cc(OCC)c1OCC | 1.9 | –
COc1cc(C(=O)CN2C(=O)C(c3cc(OC)c(OC)c(OC)c3)=C(c3cc(OC)c(OC)c(OC)c3)C2=O)cc(OC)c1OC | 1.8 | –
COc1ccc(C2=C(c3ccc(OC)c(OC)c3)C(=O)N(CC(=O)c3ccc(OCc4ccccc4)cc3)C2=O)cc1OC | 10.4 | –
COc1ccc(C2=C(c3ccc(OC)c(OC)c3)C(=O)N(CC(=O)c3ccc(OCc4ccccc4)c(OC)c3)C2=O)cc1OC | 42.7 | pIC50 [2]: < 4.00; selectivity ratio (P-gp (unknown origin)): > 1070; fold change (FC) [3]: 1.1; Activity (MDA-435/LCC6): inactive; Activity [9]: Active; Ratio EC50 (Homo sapiens [4]): 4.8; fold change (FC) [5]: 6.9; pIC50 (L929): < 4.00; pIC50 [6]: < 4.00; fold change (FC) [7]: 2.2; Drug uptake [10]: Active; fold change (FC) [8]: 5.6
COc1ccc(C2=C(c3cc(OC)c(OC)c(OC)c3)C(=O)N(c3cc(OC)c(OC)c(OC)c3)C2=O)cc1OC | 1.5 | –
COc1ccc(C(=O)CN2C(=O)C(c3cc(OC)c(OC)c(OC)c3)=C(c3cc(OC)c(OC)c(OC)c3)C2=O)cc1 | 4.9 | –
COc1ccc(C(=O)CN2C(=O)C(c3ccc(OC)c(OC)c3)=C(c3cc(OC)c(OC)c(OC)c3)C2=O)cc1OC | 5.1 | –
COc1ccc(C2=C(c3ccc(OC)c(OC)c3)C(=O)N(CC(=O)OC(C)(C)C)C2=O)cc1OC | 3.3 | –
COc1ccc(C2=C(c3ccc(OC)c(OC)c3)C(=O)N(CC(=O)O)C2=O)cc1OC | 0.9 | –
COc1ccc(CN2C(=O)C(c3ccc(OC)c(OC)c3)=C(c3cc(OC)c(OC)c(OC)c3)C2=O)cc1 | 18 | Ratio (Homo sapiens [11]): 4
COc1ccc(CN2C(=O)C(c3ccc(OC)c(OC)c3)=C(c3cc(OC)c(OC)c(OC)c3)C2=O)cc1OC | 13.2 | –
COc1ccc(C2=C(c3ccc(OC)c(OC)c3)C(=O)N(Cc3cc(OC(C)C)c(OC(C)C)c(OC(C)C)c3)C2=O)cc1OC | 8.5 | –
COc1ccc(C2=C(c3ccc(OC)c(OC)c3)C(=O)N(CC(=O)c3cc(OC)c(OC)c(OC)c3)C2=O)cc1OC | 9.3 | –
